A selection: hits, their analogues and other compounds. The true share with any hit is near 4.1%.
KCNQ1 act: potentiators or activators of KCNQ1 channel, primary screen, cell-based, thallium flux, high-throughput | B-score at 10 µM | 0.35% of 310,000 active | CHO-K1 KCNQ1, thallium flux FluxOR fluorescence; hits give high values;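 active means fluorescence ratio B-score, a plate-corrected score, at least three library SD, with initial intensity B-score within 5 SD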
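assay system = KCNQ1-transfected CHO-K1 cells | medium = assay buffer with matched DMSO | probe or stimulus = depolarizing K+/Tl+ stimulus, K2SO4 and Tl2SO4 each 12.5 mM in 5x stock | dosing = single dose | incubation = dye 90 min, compound 20 min, room temperature | detection = kinetic FluxOR fluorescence, 10 s baseline plus 110 s post-stimulus | evaluation = ratio B score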
KCNK9 block: KCNK9 potassium channel inhibitors, primary screen, HEK293 cells, thallium flux; Potassium channel subfamily K member 9 (Homo sapiens), Q9NPC2; FluxOR thallium flux fluorescence; hits give low values; B-score at 10 µM; 1.2% of 310,000 active; AID 488922, 2010;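 active means ratio B-score over 3 SD below the library mean, with starting fluorescence within 5 SD of its mean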;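 further: negative B-score means less thallium flux so channel inhibition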
hERG rescue: hERG rescue from dofetilide block, primary screen, cell-based, CHO-hERG, FluxOR thallium flux, dofetilide IC70. activation (rescue from dofetilide block), less the hit threshold, % at 10 µM. AID 1511, 2009. dofetilide IC70 present. 0.51% of 310,000 active;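 active means activation above the mean of controls blocked by dofetilide plus 5 SD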;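 further: thallium influx through hERG after potassium depolarization seen as dye fluorescence rise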
KCNK3 inh: human KCNK3 channel inhibitors, primary screen, CHO cells, FluxOR thallium flux, B-score; B-score at 10 µM; FluxOR fluorescence; hits give low values; AID 602410, 2012; 0.84% of 340,000 active;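 active means B-score under library mean minus 4 SD, starting fluorescence ratio at most library mean plus 5 SD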;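 further: more negative B-score means stronger inhibition of thallium flux through KCNK3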
Target sequence (O14649 whole entry, looked up): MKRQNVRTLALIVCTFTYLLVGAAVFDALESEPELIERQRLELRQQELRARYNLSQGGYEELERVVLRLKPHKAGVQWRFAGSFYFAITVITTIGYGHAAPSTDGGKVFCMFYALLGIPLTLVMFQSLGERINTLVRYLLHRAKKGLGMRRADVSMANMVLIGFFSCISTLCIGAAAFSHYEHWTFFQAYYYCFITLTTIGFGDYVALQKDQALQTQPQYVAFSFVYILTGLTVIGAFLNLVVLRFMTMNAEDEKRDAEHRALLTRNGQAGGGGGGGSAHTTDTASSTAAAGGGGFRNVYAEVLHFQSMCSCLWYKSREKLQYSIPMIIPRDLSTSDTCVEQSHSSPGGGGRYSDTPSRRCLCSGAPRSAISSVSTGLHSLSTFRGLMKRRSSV
KCNQ1 inh: inhibitors of human KCNQ1 channel, primary screen, cell-based, thallium flux, high-throughput | CHO-K1 KCNQ1, FluxOR thallium flux fluorescence; hits give high values | Potassium voltage-gated channel subfamily KQT member 1 (Homo sapiens), P51787 | B-score at 10 µM | 1.3% of 310,000 active;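 active means compounds whose thallium flux B-score, printed positive for inhibition, exceeds three library SD while starting fluorescence stays within three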;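 further: channel opened by potassium depolarization with thallium stimulus after 20 min compound exposure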
Cl transport mod: KCC2 cotransporter modulators, thallium flux, primary screen, cell-based, HEK293 KCC2, FluoZin-2 fluorescence, MLSMR | AID 1456, 2008 | Solute carrier family 12 member 5 (Homo sapiens), Q9H2X9 | 2.2% of 190,000 active | B-score of Tl+ flux slope (higher = more flux/activation; lower = inhibition) at 10 µM | KCC2 cells, thallium flux FluoZin-2 fluorescence;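 active means thallium flux slope and its plate-corrected score both differing from the plate sample mean at a set confidence after two filtering rounds, in either direction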;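 further: slope of fluorescence scaled to starting intensity during 10 to 20 s after thallium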
KCNK9 block conf: KCNK9 potassium channel inhibitors, confirmation, HEK293 cells, thallium flux, duplicate | shares compounds with KCNK9 block | FluxOR thallium flux fluorescence | inhibition, % at 10 µM | 43% of 4,900 active;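 active means thallium signal inhibited by more than 5 SD of the compound-free buffer control wells, on both duplicate plates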;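 further: 0% = assay buffer control wells without compound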
Kir2-1 spec: mouse Kir2.1 channel inhibition, confirmation, selectivity assay for KCNK9 modulator project, cell-based, HEK293, thallium flux; shares compounds with KCNK9 block; Kir2.1 cells, FluxOR thallium flux fluorescence; inhibition, % at 10 µM; 4% of 4,900 active; AID 492993, 2010;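 active means thallium signal drop more than 5 SD beyond the mean of the no-compound control wells, seen in both duplicate plates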;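 further: signal is fluorescence rise after thallium addition divided by baseline fluorescence; plate controls were assay buffer only for no effect and full block by chlorpromazine control for full effect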
HEK293 Tl ctr: thallium flux in non-induced HEK293 cells, confirmation, counter-screen for KCNK9 inhibitor project, cell-based, second counter screen, non-induced KCNK9-HEK293; shares compounds with KCNK9 block; FluxOR thallium flux; inhibition, % at 10 µM; 40% of 4,900 active;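 active means thallium signal drop beyond 5 SD of the untreated control mean, on both duplicate plates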;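 further: plate controls were buffer only IC0 wells for no effect and SID17386958 at its maximal inhibitory level for full effect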
* = called active by the depositor.

Cc1onc(-c2ccccc2)c1C(=O)NC(=S)NNC(=O)c1ccncc1 was read as KCNQ1 act inactive, KCNK9 block inactive, hERG rescue -1, KCNK3 inh inactive, KCNQ1 inh inactive and Cl transport mod 0.9.
`Cn1cc(CN2CCC(n3nccc3NC(=O)C3CCCC3)CC2)cn1` gave KCNQ1 act inactive, KCNK9 block inactive, hERG rescue -7, KCNK3 inh inactive and KCNQ1 inh inactive.
`CC1CCCC/C1=N\NC(=S)Nc1cccnc1` (stereo not drawn) gave KCNQ1 act inactive, KCNK9 block inactive, hERG rescue -6, KCNK3 inh inactive, KCNQ1 inh inactive and Cl transport mod 1.8.
For COc1ccc(-c2csc(NC(C)c3nc4cc(Cl)c(Cl)cc4n3CCOCCO)n2)cc1 (stereo not drawn) the results were KCNQ1 act inactive, KCNK9 block -8.6*, hERG rescue -6, KCNK3 inh inactive, KCNQ1 inh inactive, KCNK9 block conf 32%*, Kir2-1 spec inactive and HEK293 Tl ctr 40%*.
Screening CCN(CC)C1=CC(=[N+]2CCCC2)CC(C)(C)C1 returned KCNQ1 act inactive, KCNK9 block inactive, hERG rescue -10, KCNK3 inh inactive, KCNQ1 inh inactive and Cl transport mod 0.46.
Screening COc1ccc(OCCSc2nnc(C)n2-c2ccccc2)cc1 returned KCNQ1 act inactive, KCNK9 block inactive, hERG rescue -6, KCNK3 inh inactive, KCNQ1 inh inactive, Cl transport mod -0.06, KCNK9 block conf inactive, Kir2-1 spec inactive and HEK293 Tl ctr inactive.
For CC(=O)N[C@@H](Cc1c[nH]c2ccccc12)C(=O)OCC(=O)Nc1cc(C)on1 the results were KCNK3 inh inactive.
N#C/C(=C\c1cn[nH]c1-c1ccccc1)C(=O)NC1CCCCCC1 was read as KCNQ1 act inactive, KCNK9 block inactive, hERG rescue -8, KCNK3 inh inactive, KCNQ1 inh inactive, Cl transport mod -0.34, KCNK9 block conf inactive, Kir2-1 spec inactive and HEK293 Tl ctr inactive.
Screening CCC(=O)OCOc1ccc(/C=C2/CCC(CN(C)C)C2=O)cc1 (stereo not drawn) returned KCNK3 inh inactive.
Screening Oc1ccccc1-c1n[nH]c(=S)n1Cc1ccccc1 returned KCNQ1 act inactive, KCNK9 block inactive, hERG rescue -4, KCNK3 inh inactive and KCNQ1 inh inactive.
Screening COC(=O)CSc1nc2cc(Cl)ccc2c(=O)n1C1CCCC1 returned KCNQ1 act inactive, KCNK9 block inactive, hERG rescue -16, KCNK3 inh inactive, KCNQ1 inh inactive and Cl transport mod -0.44.
CN(Cc1cccc(Cl)c1Cl)CC(O)COc1ccccc1 (stereo not drawn) was read as KCNQ1 act inactive, KCNK9 block inactive, hERG rescue -4, KCNK3 inh inactive and KCNQ1 inh inactive.
`Cc1noc(N)c1C(=O)Nc1ccccc1F` gave KCNQ1 act inactive, KCNK9 block -9.5*, hERG rescue -6, KCNK3 inh inactive, KCNQ1 inh inactive, Cl transport mod -0.0014, KCNK9 block conf inactive, Kir2-1 spec inactive and HEK293 Tl ctr inactive.
For CCCCOC(=O)c1ccc(NC(=O)c2cc(Cl)c(Cl)cc2C(=O)O)cc1 the results were KCNQ1 act inactive, KCNK9 block inactive, hERG rescue -5, KCNK3 inh inactive, KCNQ1 inh inactive and Cl transport mod -0.26.
For COC(=O)c1sc(-c2ccc(Cl)cc2)cc1NC(=O)CSCC(=O)O the results were KCNQ1 act inactive, KCNK9 block inactive, hERG rescue -13, KCNK3 inh inactive, KCNQ1 inh inactive, Cl transport mod -2.4, KCNK9 block conf inactive, Kir2-1 spec inactive and HEK293 Tl ctr inactive.
`COc1ccc(/C=N/NC(=O)c2ccc(-c3ccccc3)cc2)cc1O` gave KCNQ1 act inactive, KCNK9 block inactive, hERG rescue -1, KCNK3 inh inactive, KCNQ1 inh inactive and Cl transport mod -0.62.
`O=C(NC(=S)N1CCN(c2ccc(F)cc2)CC1)C12CC3CC(CC(C3)C1)C2` gave KCNQ1 act inactive, KCNK9 block inactive, hERG rescue -4, KCNK3 inh inactive, KCNQ1 inh inactive and Cl transport mod 3.1.
Screening Cc1ccc(C)c(NC(=O)c2ccccc2Sc2ccc([N+](=O)[O-])cc2Cl)c1 returned KCNQ1 act inactive, KCNK9 block -14*, hERG rescue -4, KCNK3 inh inactive, KCNQ1 inh inactive, Cl transport mod -0.31, KCNK9 block conf 61%*, Kir2-1 spec inactive and HEK293 Tl ctr 47%*.
For O=C(Nc1cnn(Cc2ccc(F)cc2)c1)c1cnn2c(C(F)F)cc(-c3ccccc3)nc12 the results were KCNQ1 act inactive, KCNK9 block -13*, hERG rescue -10, KCNK3 inh inactive, KCNQ1 inh inactive, Cl transport mod 0.041, KCNK9 block conf 50%*, Kir2-1 spec inactive and HEK293 Tl ctr 36%*.

Screening data: PubChem, several laboratories
